Measured values: ChEMBL document CHEMBL4152240, “Synthesis, cytotoxicity and structure-activity relationship of indolizinoquinolinedione derivatives as DNA topoisomerase IB catalytic inhibitors” (2018)
Calls of active or inactive are those of the source. The rule behind the calls is not given here.

Legend:
[1] = target: T1, Topoisomerase I (Bos taurus) (UniProt Q2HPH0); experiment: Inhibition of calf thymus TOP1-mediated relaxation of supercoiled pBR322 DNA at 25 uM after 30 mins by agarose gel electrophoresis relative to camptothecin
T1 sequence (whole entry): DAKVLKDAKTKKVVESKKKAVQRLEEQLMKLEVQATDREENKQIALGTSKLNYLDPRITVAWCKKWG
Outline: (§1)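 0.5 µg supercoiled pBR322 in buffer (10 mM Tris-HCl pH 7.5, 50 mM KCl, 5 mM MgCl2, BSA, DTT) with 1 unit calf thymus TOP1, with or without compound (0.2-125 µM), 30 min at 37 C. Run on 0.8% agarose/TBE at 4.6 V/cm for 1.5 h, gel red stained. Activity graded in bands (e.g. +++ 81-120%). At least two independent repeats.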

HCT-116 [2] = experiment: Cytotoxicity against human HCT116 cells assessed as growth inhibition after 72 hrs by MTT assay; assay type: functional; details: HCT-116, 72 h
Outline: (§2)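 Five-dose MTT growth assay, compounds predissolved in DMSO, 72 h exposure at 37 C. Cells kept in RPMI-1640 or DMEM, 37 C, 5% CO2, passage 3-6. MTT (1 mg/mL in PBS) added for 4 h, formazan dissolved in DMSO, OD 570 nm. GI50 (50% growth inhibition) by nonlinear regression. Means ± SD, at least three repeats.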

CCRF-CEM = experiment: Cytotoxicity against human CCRF-CEM cells assessed as growth inhibition after 72 hrs by MTT assay; assay type: functional; outline: as §2
A549 = experiment: Cytotoxicity against human A549 cells assessed as growth inhibition after 72 hrs by MTT assay; assay type: functional; details: A549, 72 h; outline: as §2
Huh-7 = experiment: Cytotoxicity against human HuH7 cells assessed as growth inhibition after 72 hrs by MTT assay; assay type: functional; details: Huh-7, 72 h; outline: as §2
DU-145 = experiment: Cytotoxicity against human DU145 cells assessed as growth inhibition after 72 hrs by MTT assay; assay type: functional; details: DU-145, 72 h; outline: as §2
DNA [3] = experiment: Induction of unwinding effect of Escherichia coli relaxed pBR322 DNA at 1 to 9 uM preincubated with DNA for 10 mins followed by excess calf thymus TOP1 addition and measured after 30 mins by agarose gel electrophoresis; assay type: nucleic-acid assay
Outline: (§3)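 Compound (1, 3, 9 µM) preincubated with pBR322 DNA, supercoiled or relaxed, at room temperature for 10 min. Excess TOP1 then added and incubated 30 min at 37 C. Stopped with SDS/proteinase K. Ethidium bromide (0.3-1.2 mg/L) as positive control. Run on 0.8% agarose in TBE at 4.6 V/cm for 1.5 h, stained with gel red, UV visualized.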

DNA [4] = experiment: Induction of unwinding effect of Escherichia coli supercoiled pBR322 DNA at 1 to 9 uM preincubated with DNA for 10 mins followed by excess calf thymus TOP1 addition and measured after 30 mins by agarose gel electrophoresis; assay type: nucleic-acid assay; outline: as §3
[5] = target: T1, Topoisomerase I (Bos taurus); experiment: Inhibition of calf thymus TOP1-mediated relaxation of supercoiled pBR322 DNA after 30 mins by agarose gel electrophoresis; outline: as §1
[6] = target: T1, Topoisomerase I (Bos taurus); experiment: Inhibition of calf thymus TOP1-mediated relaxation of supercoiled pBR322 DNA at 125 uM after 30 mins by agarose gel electrophoresis relative to control; outline: as §1
HCT-116 [7] = experiment: Induction of apoptosis in human HCT116 cells assessed as early apoptotic cells at 1 uM after 12 hrs by annexin V-FITC/propidium iodide staining-based flow cytometric method (reference value: 0.47 to 1.19%); assay type: functional
HCT-116 [8] = experiment: Induction of apoptosis in human HCT116 cells assessed as late apoptotic cells at 1 uM after 12 hrs by annexin V-FITC/propidium iodide staining-based flow cytometric method (reference value: 0.34 to 0.81%); assay type: functional
HCT-116 [9] = experiment: Induction of apoptosis in human HCT116 cells assessed as viable cells at 1 uM after 12 hrs by annexin V-FITC/propidium iodide staining-based flow cytometric method (reference value: 97.60 to 98.95%); assay type: functional; details: HCT-116, 12 h, read-out: Activity
HCT-116 [10] = experiment: Induction of apoptosis in human HCT116 cells assessed as early apoptotic cells at 3 uM after 12 hrs by annexin V-FITC/propidium iodide staining-based flow cytometric method (reference value: 0.47 to 1.19%); assay type: functional
HCT-116 [11] = experiment: Induction of apoptosis in human HCT116 cells assessed as late apoptotic cells at 3 uM after 12 hrs by annexin V-FITC/propidium iodide staining-based flow cytometric method (reference value: 0.34 to 0.81%); assay type: functional
HCT-116 [12] = experiment: Induction of apoptosis in human HCT116 cells assessed as viable cells at 3 uM after 12 hrs by annexin V-FITC/propidium iodide staining-based flow cytometric method (reference value: 97.60 to 98.95%); assay type: functional; details: HCT-116, 12 h, read-out: Activity
HCT-116 [13] = experiment: Induction of apoptosis in human HCT116 cells assessed as early apoptotic cells at 9 uM after 12 hrs by annexin V-FITC/propidium iodide staining-based flow cytometric method (reference value: 0.47 to 1.19%); assay type: functional
HCT-116 [14] = experiment: Induction of apoptosis in human HCT116 cells assessed as late apoptotic cells at 9 uM after 12 hrs by annexin V-FITC/propidium iodide staining-based flow cytometric method (reference value: 0.34 to 0.81%); assay type: functional
HCT-116 [15] = experiment: Induction of apoptosis in human HCT116 cells assessed as viable cells at 9 uM after 12 hrs by annexin V-FITC/propidium iodide staining-based flow cytometric method (reference value: 97.60 to 98.95%); assay type: functional; details: HCT-116, 12 h, read-out: Activity
HCT-116 [16] = experiment: Induction of apoptosis in human HCT116 cells after 12 hrs by annexin V-FITC/propidium iodide staining-based flow cytometric method; assay type: functional, cell-based

Structure (SMILES)	inhibition [1] [%]	GI50 (HCT-116 [2]) [nM]	GI50 (CCRF-CEM) [nM]	GI50 (A549) [nM]	GI50 (Huh-7) [nM]	GI50 (DU-145) [nM]	Activity (DNA [3])	Activity (DNA [4])	inhibition [5]	inhibition [6] [%]	Activity (HCT-116 [7]) [%]	Activity (HCT-116 [8]) [%]	viability at 1 µM (HCT-116 [9]) [%]	Activity (HCT-116 [10]) [%]	Activity (HCT-116 [11]) [%]	viability at 3 µM (HCT-116 [12]) [%]	Activity (HCT-116 [13]) [%]	Activity (HCT-116 [14]) [%]	viability at 9 µM (HCT-116 [15]) [%]	Activity (HCT-116 [16])
O=C1c2cccnc2C(=O)c2c1c(C(=O)OCCN1CCOCC1)c1c(F)cccn21	< 40	110	1100	130	570	230	–	–	–	–	–	–	–	–	–	–	–	–	–	–
O=C1c2cnncc2C(=O)c2c1c(C(=O)OCCN1CCOCC1)c1ccccn21	81 to 120	3430	1350	860	2920	1220	inactive	inactive	–	–	–	–	–	–	–	–	–	–	–	–
O=C1c2cccnc2C(=O)c2c1c(C(=O)OCCN1CCCCC1)c1c(Cl)cccn21	> 121	310	390	120	170	2520	Active	Active	–	–	–	–	–	–	–	–	–	–	–	–
CN1CCN(CCCOC(=O)c2c3c(n4cccc(F)c24)C(=O)c2ncccc2C3=O)CC1	41 to 80	44	320	21	42	73	–	–	–	–	–	–	–	–	–	–	–	–	–	–
CN(C)CCOC(=O)c1c2c(n3cccc(F)c13)C(=O)c1ncccc1C2=O	41 to 80	92	1090	27200	310	690	–	–	–	–	–	–	–	–	–	–	–	–	–	–
CN(C)CCCOC(=O)c1c2c(n3cccc(F)c13)C(=O)c1ncccc1C2=O	81 to 120	66	370	18	80	25	Active	Active	–	–	–	–	–	–	–	–	–	–	–	–
CCOC(=O)c1c2c(n3ccc(NC(=O)CCN4CCCC4)cc13)C(=O)c1ncccc1C2=O	41 to 80	1900	540	29300	1800	700	–	–	–	–	–	–	–	–	–	–	–	–	–	–
CCOC(=O)c1c2c(n3ccccc13)C(=O)c1ncccc1C2=O	81 to 120	330	680	160	850	93	inactive	inactive	–	–	–	–	–	–	–	–	–	–	–	–
O=C1c2nccnc2C(=O)c2c1c(C(=O)OCCN1CCOCC1)c1ccccn21	41 to 80	13200	1610	8520	7330	2550	–	–	–	–	–	–	–	–	–	–	–	–	–	–
O=C1c2cccnc2C(=O)c2c1c(C(=O)OCCCN1CCCC1)c1c(F)cccn21	41 to 80	29	510	80	110	92	–	–	–	–	–	–	–	–	–	–	–	–	–	–
O=C1c2cccnc2C(=O)c2c1c(C(=O)OCCCN1CCCCC1)c1c(Cl)cccn21	41 to 80	5150	5350	890	1320	1730	–	–	–	–	–	–	–	–	–	–	–	–	–	–
O=C1c2cccnc2C(=O)c2c1c(C(=O)OCCCN1CCOCC1)c1c(Cl)cccn21	< 40	19100	68600	37500	28400	29100	–	–	–	–	–	–	–	–	–	–	–	–	–	–
O=C1c2cccnc2C(=O)c2c1c(C(=O)OCCCN1CCOCC1)c1c(F)cccn21	< 40	38	490	230	130	250	–	–	–	–	–	–	–	–	–	–	–	–	–	–
O=C1c2cccnc2C(=O)c2c1c(C(=O)OCCCN1CCCC1)c1c(Cl)cccn21	< 40	38200	85300	24500	12200	8320	–	–	–	–	–	–	–	–	–	–	–	–	–	–
O=C1c2cccnc2C(=O)c2c1c(C(=O)OCCCN1CCCCC1)c1c(F)cccn21	> 121	27	350	72	120	210	inactive	inactive	Dose-dependent effect	100	2.14	3.98	93.4	2.5	16.74	79	4.73	31.59	61.7	Dose-dependent effect
CCOC(=O)c1c2c(n3ccc(NC(=O)CCN4CCCCC4)cc13)C(=O)c1ncccc1C2=O	81 to 120	1430	110	2650	1150	3120	inactive	inactive	–	–	–	–	–	–	–	–	–	–	–	–
O=C1c2cccnc2C(=O)c2c1c(C(=O)OCCN1CCCCC1)c1c(F)cccn21	> 121	25	380	290	59	91	inactive	inactive	Dose-dependent effect	100	2.12	2.39	95.2	1.26	10.47	86.9	2.47	38.17	57.1	Dose-dependent effect
O=C1c2cccnc2C(=O)c2c1c(C(=O)OCCN1CCCC1)c1c(Cl)cccn21	< 40	10200	48200	5390	2250	1580	–	–	–	–	–	–	–	–	–	–	–	–	–	–
O=C1c2ncccc2C(=O)c2c1c(C(=O)OCCN1CCOCC1)c1ccccn21	> 121	11100	70500	4520	14200	1200	inactive	inactive	–	–	–	–	–	–	–	–	–	–	–	–
CCOC(=O)c1c2c(n3ccc(NC(=O)CCN(C)C)cc13)C(=O)c1ncccc1C2=O	41 to 80	1750	290	19600	1650	2270	–	–	–	–	–	–	–	–	–	–	–	–	–	–
O=C1c2cccnc2C(=O)c2c1c(C(=O)OCCN1CCOCC1)c1c(Cl)cccn21	41 to 80	28600	61300	48600	30300	29500	–	–	–	–	–	–	–	–	–	–	–	–	–	–
CN1CCN(CCOC(=O)c2c3c(n4cccc(F)c24)C(=O)c2ncccc2C3=O)CC1	41 to 80	44	450	52	110	29	–	–	–	–	–	–	–	–	–	–	–	–	–	–
CCOC(=O)c1c2c(n3ccc(NC(=O)CCN4CCOCC4)cc13)C(=O)c1ncccc1C2=O	81 to 120	300	600	9680	340	16400	inactive	inactive	–	–	–	–	–	–	–	–	–	–	–	–
